Published values pooled from the literature.
Each line is one published result; the experiments were not run side by side.

| SMILES | cell line | observed | mode | technique | time | IC50 |
| --- | --- | --- | --- | --- | --- | --- |
| O=C(NCc1ccc(O)cc1)c1cn(Cc2ccc(F)cc2)c2ccc(Oc3ccccc3)cc2c1=O | MCF7 | cell growth or viability |  | MTT | 48 h | 78.5 µM |
| Cc1sc2c(c1C)C(c1ccc(Cl)cc1)=N[C@@H](CC(N)=O)c1nnc(C)n1-2 | MP46 | cell growth or viability |  | ATP luminescence | 72 h | 0.109 µM |
| O=C1CCP(=[Se])(c2ccccc2)CC1 | SW-620 | cell growth or viability |  | MTT | 72 h | > 100 µM |
| N.N.[Cl][Pt][Cl] | MCF7 | cell growth or viability |  | MTT | 48 h | 9.9 µM |
| N.N.[Cl][Pt][Cl] | SW-620 | cell growth or viability |  | MTT | 72 h | 6.7 µM |
| COc1ccc2c(c1OC)CN1CCc3cc4c(cc3[C@@H]1C2)OCO4 | HepaRG | reactive oxygen species | inhibitor |  | 16 h | 2.69 µM |
| O=C(NCc1ccccc1)c1cn(Cc2ccc(C(F)(F)F)cc2)c2ccc(Oc3ccccc3)cc2c1=O | MCF7 | cell growth or viability |  | MTT |  | < 12 µM |
| CC[C@@]1(O)C(=O)OCc2c1cc1n(c2=O)Cc2cc3ccccc3nc2-1 | MP46 | cell growth or viability |  | ATP luminescence | 72 h | 0.21 µM |
| CC[C@H](C)[C@H](NC(=O)[C@H](CCCCN)NC(=O)[C@H](CCCCN)NC(=O)[C@H](CC(C)C)NC(=O)[C@H](CCCCN)NC(=O)[C@H](CCCCN)NC(=O)[C@H](Cc1ccccc1)NC(=O)[C@H](Cc1ccccc1)NC(=O)[C@H](CCCNC(=N)N)NC(=O)[C@H](CCCNC(=N)N)NC(=O)[C@@H](NC(=O)[C@H](CCCCN)NC(=O)[C@H](CCCNC(=N)N)NC(=O)[C@@H](NC(=O)[C@@H](N)Cc1ccc(O)cc1)[C@@H](C)CC)[C@@H](C)CC)C(=O)N[C@@H](CC(C)C)C(=O)N[C@@H](CCCCN)C(=O)N[C@@H](CCCCN)C(N)=O | THP-1 | cell growth or viability |  | resazurin |  | 5.2 µM |
| CC(C)[C@H](NC(=O)[C@H](Cc1c[nH]c2ccccc12)NC(=O)[C@H](Cc1c[nH]cn1)NC(=O)[C@H](CCCNC(=N)N)NC(=O)[C@H](CCCNC(=N)N)NC(=O)[C@H](Cc1c[nH]c2ccccc12)NC(=O)[C@H](Cc1c[nH]c2ccccc12)NC(=O)[C@H](Cc1c[nH]cn1)NC(=O)[C@H](Cc1c[nH]c2ccccc12)NC(=O)[C@H](CCCNC(=N)N)NC(=O)[C@@H](N)CCCCN)C(=O)N[C@H](C(=O)N[C@@H](Cc1c[nH]c2ccccc12)C(N)=O)C(C)C | THP-1 | cell growth or viability |  | MTT |  | 103 µM |
| O=C(NCc1ccc(F)cc1)c1cn(Cc2ccc(C(F)(F)F)cc2)c2ccc(Oc3ccccc3)cc2c1=O | MCF7 | cell growth or viability |  | MTT | 24 h | 8.32 µM |
| S=P1(c2ccccc2)CCCCC1 | SW-620 | cell growth or viability |  | MTT | 72 h | > 100 µM |
